Assay results collected from several papers.
Target: Tyrosine-protein kinase ZAP-70 (ZAP70, Homo sapiens, UniProt P43403)
One construct used (P43403 1-619): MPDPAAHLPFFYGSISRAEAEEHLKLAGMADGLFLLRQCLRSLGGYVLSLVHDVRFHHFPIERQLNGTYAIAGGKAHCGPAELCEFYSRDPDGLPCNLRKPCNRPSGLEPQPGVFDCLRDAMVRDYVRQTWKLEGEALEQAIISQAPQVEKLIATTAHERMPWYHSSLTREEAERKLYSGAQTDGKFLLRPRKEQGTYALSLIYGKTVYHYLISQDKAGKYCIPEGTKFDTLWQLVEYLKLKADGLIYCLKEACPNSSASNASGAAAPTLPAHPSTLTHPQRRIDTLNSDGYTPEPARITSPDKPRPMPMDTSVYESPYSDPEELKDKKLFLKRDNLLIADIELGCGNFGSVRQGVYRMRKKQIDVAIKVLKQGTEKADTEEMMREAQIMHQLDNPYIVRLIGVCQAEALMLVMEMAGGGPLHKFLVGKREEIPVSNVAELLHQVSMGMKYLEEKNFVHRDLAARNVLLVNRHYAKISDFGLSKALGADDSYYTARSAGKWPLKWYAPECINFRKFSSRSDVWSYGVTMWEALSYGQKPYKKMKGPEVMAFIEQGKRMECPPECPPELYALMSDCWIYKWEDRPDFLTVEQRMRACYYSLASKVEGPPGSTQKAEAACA

SMILES | effect on | method | tested at | remaining binding [%]
c1cncc(-c2cccc(Nc3nccc(NC4CCCCC4)n3)c2)c1 | binding | competition with immobilised ligand | 10 µM | 91
CNC(=O)[C@@H]1CC[C@@H](n2c(-c3ccc4cnccc4c3)nc3ccc(C(=O)NCc4cccc(C(N)=O)c4)cc32)C1 | binding | competition with immobilised ligand | 1 µM | 100
F[C@@H]1CCN(c2nccc(-c3cnn4ncccc34)n2)C1 | binding | – | 1 µM | 100
O=C(NCCCN1CCOCC1)c1ccc(Nc2nccc(-c3cc4ccccc4s3)n2)cc1 | binding | competition with immobilised ligand | 1 µM | 69
N[C@@H]1CCN(c2nccc(-c3cnn4ncccc34)n2)C1 | binding | – | 1 µM | 53
O=C(NCC1CCOCC1)c1n[nH]cc1NC(=O)c1c(F)cccc1F | binding | competition with immobilised ligand | 1 µM | 100
O=C(O)[C@H]1[C@H](Cn2nnc3ccccc3c2=O)CC[C@@H]1C(=O)c1ccc(OCCC2CCOCC2)cc1 | cell-free assay | competition with immobilised ligand | 1 µM | 100
C[C@@H]1CN(c2ccc3ncc(-c4ccc5[nH]nc(C6CC6)c5c4)n3n2)C[C@H](C)O1 | binding | competition with immobilised ligand | 0.5 µM | 100
COc1ccc2c(O[C@@H]3C[C@H]4C(=O)N[C@]5(C(=O)O)CC5/C=C\CCCCC[C@H](NC(=O)OC5CCCC5)C(=O)N4C3)cc(-c3csc(NC(=O)C(C)C)n3)nc2c1C (stereo partly shown) | cell-free assay | competition with immobilised ligand | 1 µM | 100
O=C(NCCCN1CCOCC1)c1ccc(Nc2ncc(Cl)c(-c3ccc(Cl)s3)n2)cc1 | binding | competition with immobilised ligand | 1 µM | 88
CN(C)c1ncc(F)c(-c2cnn3ncccc23)n1 | binding | – | 1 µM | 79
C[C@@H](c1ccc(-n2cnc3c(N)ncnc32)cc1)N1CCc2nn(C)c(Cc3ccccc3)c2C1=O | binding | competition with immobilised ligand | 0.1 µM | 94
C[C@@H](c1cccc(C#N)c1)n1cc(Cl)cc(C(N)=O)c1=N | cell-free assay | competition with immobilised ligand | 1 µM | 84
C[C@@H]1CCN(c2nccc(-c3cnn4ncccc34)n2)C1 | binding | – | 1 µM | 75
O=C(c1ccc(Nc2ncc(Cl)c(-c3ccc(Cl)s3)n2)cc1)N1CCC(N2CCCC2)CC1 | binding | competition with immobilised ligand | 1 µM | 23
COc1cnc(Nc2cccc(S(N)(=O)=O)c2)nc1N1CCN(c2ccccc2)C(=O)C1 | binding | competition with immobilised ligand | 1 µM | 43
Cc1cc(-n2nc(Cc3cc(F)cc(C(F)(F)F)c3)nc2C)ccc1C(N)=O | cell-free assay | competition with immobilised ligand | 1 µM | 82
N#Cc1ccccc1CSc1nnc2c(n1)[nH]c1ccccc12 | binding | competition with immobilised ligand | 10 µM | 78
c1cnn2ncc(-c3ccnc(N4CCC45COC5)n3)c2c1 | binding | – | 1 µM | 80
CNCc1ccccc1-c1csc([C@@H](C)Nc2nc(C)nc3cc(OC)c(OC)cc23)c1 | cell-free assay | competition with immobilised ligand | 1 µM | 87
C=CC(=O)N1CCC(C(=O)NCC(=O)N2CCN(c3nc(-c4cnc(N)nc4C(F)F)nc(N4CCOCC4)n3)CC2)CC1 | binding | competition with immobilised ligand | 1 µM | 100
CS(=O)(=O)NCC[C@H](NC(=O)c1cncc2c1cnn2-c1ccc(F)cc1)c1ccnc(S(C)(=O)=O)c1 | cell-free assay | competition with immobilised ligand | 1 µM | 80
CC1CCCN1c1nccc(-c2cnn3ncccc23)n1 (stereo not shown) | binding | – | 1 µM | 100
CSc1cccnc1N1CCN(Cc2nc3ccccc3[nH]2)CC1 | cell-free assay | competition with immobilised ligand | 1 µM | 99
CN(C)c1nccc(-c2cnc3ncccn23)n1 | binding | – | 1 µM | 90
